Calb FLC – C. albicans growth inhibition with fluconazole, primary screen, CaCi-2 strain, Alamar Blue fluorescence | growth inhibition, % (no concentration beside the values) | 300,000 tested, 0.57% active | C. albicans CaCi-2 (fluconazole-resistant clinical isolate) + fluconazole, 48 h | AID 1979, 2009;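 active = growth inhibition above about 58% in most replicates, limit read from the data, passing the limit was not always enough; inconclusive = exactly half the replicates above a set limit; inactive = most replicates below a set limit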;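 note: all wells also contain fluconazole at 8 µg/ml as a sub-toxic cotreatment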
HIF activator – HIF pathway transcriptional activators, primary screen, cell-based, U2OS HRE-luciferase, luminescence; U2OS HRE-luciferase reporter; normalized: DMSO 0%, desferrioxamine 100%; activation, % at 7.5 µM (by protocol); 300,000 tested, 0.32% active;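 active = mean activation of at least 10% of the iron chelator positive control signal, with at least half of replicates also reaching 10%; inconclusive = mean and replicate majority disagree about reaching 10%; inactive = mean and most replicates under 10%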
HSF1 activator – HSF-1 activators, primary screen, NIH3T3-HGL cells, MG132 stress, luminescence, single point. NIH3T3-HGL HSF-1 luciferase reporter, 8 h; 100% = twice DMSO control signal. activation, % at 9 µM. 300,000 tested, 1.7% active;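 active = mean replicate activation of at least 50% with a set share of replicates each reaching 50%; inconclusive = only one of those two conditions met; inactive = mean below 50% and too few replicates reaching it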
HSF1 inhib – HSF1 inhibitors in luciferase reporter cells, primary screen, cell-based, NIH3T3, luminescence. AID 2098, 2009. NIH3T3-HGL HSE-luciferase, MG132-induced, luminescence 8 h; stronger effect = lower value. activity change, negative = inhibition, % at 7.5 µM (by protocol). 300,000 tested, 0.77% active;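 active = more than half of replicate wells show activity change below -50%, luminescence cut by over half; inconclusive = some wells, but at most half, below -50%; inactive = no replicate well below -50%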;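 note: luciferase reports HSF-1 transcriptional activity via heat shock element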
T cruzi repl – inhibitors of intracellular T. cruzi growth, primary screen, luminescence, NIH3T3 host cells; T. cruzi beta-gal in NIH3T3, 90 h; inhibition, % (test concentration not listed); 300,000 tested, 1.4% active; AID 1885, 2009;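 active = mean inhibition across valid replicates above about 55%, limit read from the data; inconclusive = mean below that limit but half or more replicates reach it; inactive = mean below it, under half of replicates reach it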;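 note: signal also drops with host cell toxicity which is not excluded here; higher percent means less beta-gal luminescence so fewer parasites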
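Incubation – ≥90 h infection period, 3 h prior cell attachment · System – NIH/3T3 fibroblasts plus reporter T. cruzi · Doses – compound pinned at 50 nL/well, DMSO · Read-out basis – percent inhibition of parasite-derived β-gal signal · Signal – luminescent β-galactosidase signal after 60 min lysis · Also added – 5000 T. cruzi trypomastigotes/well · Medium – Low-serum DMEM with 2% FBS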
Numbers stand for hits; – = inactive; ? = inconclusive; · = not tested or not shown. The list is not random: actives were taken first. Their share in the collection is about 4.4%.

SMILES	Calb FLC	HIF activator	HSF1 activator	HSF1 inhib	T cruzi repl
C/C(=N\OCC(=O)Nc1nc2ccccc2s1)c1ccccc1	–	–	–	–	–
Cc1ccc(/C=C2\SC(=S)N(CC(=O)Nc3cccnc3)C2=O)cc1	–	–	–	–	–
Cc1ccc(S(=O)(=O)/C(C#N)=C/c2c(N3CC(C)OC(C)C3)nc3c(C)cccn3c2=O)cc1 (stereo not drawn)	–	–	–	–	–
COc1ccc(C(CC(=O)Nc2nccs2)n2cccc2)cc1 (stereo not drawn)	–	–	58	–	–
C/C(=N\N1C(=O)CSC1=S)c1ccc(Br)cc1	73	–	–	–	–
CCCCNC(=O)CNC(=S)N(Cc1ccccc1)Cc1cccs1	–	–	–	-71	–
O=C(NCc1ccc2c(c1)OCO2)c1nc(S(=O)(=O)Cc2ccccc2F)ncc1Cl	–	–	84.0	–	–
Cc1ccc2nc(N(CCCN(C)C)C(=O)c3ccco3)sc2c1	–	–	–	–	55.8
CCC[C@H](CN[C@@H](CNC)[C@H](C)CC)NCCc1cc(C(F)(F)F)cc(C(F)(F)F)c1	–	–	–	–	–
CC1(C)CC(=O)c2sc(NC(=O)c3ccccc3)nc2C1	–	–	54	–	–
CC1(C)CNC(=O)c2sc(NC(=O)c3ccccc3)nc2C1	–	–	–	–	–
Cc1ccc(Nc2cc(-n3nc(C)cc3C)ncn2)c(C)c1	–	–	–	–	–
Cc1ccc(NC(=O)N2CCCC2C(=O)NCC2CCCCC2)cc1 (stereo not drawn)	–	–	–	-89.3	–
CCOc1ccc(-c2nc(CSc3nnc(N)s3)cs2)cc1	–	–	62	–	–
COC(=O)c1c(-c2cccs2)csc1NC(=O)c1cccnc1	95	–	·	·	–
CN1C=C/C(=C\c2cc[n+](C)c3ccccc23)c2ccccc21	?	–	–	–	56
CN1CCC(=O)N([C@H](CO)c2ccccc2)CC1	–	–	–	–	–
OCCC1CN(C2CCSCC2)CCN1C1CCCC1 (stereo not drawn)	–	–	–	–	–
Cc1cc(S(=O)(=O)N2CCCOC2CNC(=O)C(=O)NCc2ccco2)ccc1F (stereo not drawn)	?	–	–	–	–
COc1ccc(CNC(=O)c2cc3c(=O)n4cccc(C)c4nc3n(CC3CCCO3)c2=N)cc1 (stereo not drawn)	–	–	–	–	–
O=C(c1ccc(NS(=O)(=O)c2ccc(F)cc2)cc1)N1CCOCC1	–	–	–	–	–
COc1ccccc1N1CCN(C(=O)c2ccc3[nH]c4c(c3c2)CC(C)CC4)CC1 (stereo not drawn)	–	–	–	–	57
COc1ccc(C(C)=O)cc1CSc1nnnn1-c1ccc(O)cc1	–	–	–	–	–
Cc1ccc(C(=O)Oc2oc(-c3ccco3)nc2C=Nc2ccc(Cl)cc2)cc1	–	–	86	–	–
CN(C)CCCN(C(=O)c1ccco1)c1nc2c(F)cccc2s1	–	–	–	–	?
SMILES	Calb FLC	HIF activator	HSF1 activator	HSF1 inhib	T cruzi repl
CN(C)c1ccc(C(C(=O)NC2CCCC2)N(C(=O)c2ccco2)C2CC2)cc1 (stereo not drawn)	–	–	–	–	–
Cn1c(SCc2ccccc2F)nc2cccnc21	–	–	63.1	–	–
O=C1C=C(Nc2ccccc2C(=O)O)c2ccccc2C1=O	–	–	93	–	–
Cc1cccc2sc(NC(=O)[C@H](C)N3C(=O)C4CC=CCC4C3=O)nc12 (stereo partly drawn)	–	–	–	-56	–
CCc1ccc(NC(=O)[C@H](C)NC(=O)C2CCN(C(=O)[C@@H](N)C(C)C)CC2)cc1	–	–	–	–	–
N/C(=N\S(=O)(=O)c1ccccc1)c1ccc([N+](=O)[O-])cc1	?	–	–	–	–
COC(=O)CNC(c1ccccc1)c1cc(Br)ccc1N (stereo not drawn)	–	–	74	–	–
CC(C)CCNC(=O)C(=O)NC1CCCC1	–	–	–	–	–
FC(F)(F)c1ccc(Sc2nnc(-c3cccs3)n2CC2CCCO2)nc1 (stereo not drawn)	–	–	58.3	–	–
COc1ccc(CN(C)C(=O)c2cc(S(=O)(=O)N3CCOCC3)ccc2N2CCCC2)cc1	–	–	–	?	–
Clc1nnc(Cl)c2c1ncn2Cc1ccccc1	–	–	–	–	–
O=C1NC(=O)C(c2ccc(F)cc2)N1 (stereo not drawn)	–	–	–	–	–
O=C(Nc1ccc(-c2csc(-c3ccccc3)n2)cc1)c1ccccc1Cl	–	–	–	–	62
N#CC1=C(N)C(C#N)(C#N)[C@H](c2ccncc2)[C@H]2CC3(CC=C12)OCCO3	?	–	–	–	–
COc1ccc(CCNC(=O)c2ccc(CNS(=O)(=O)c3cccc(Cl)c3)cc2)cc1OC	–	–	60	–	–
COc1ccc(C(=O)N2CCN(C(C)=O)CC2)cc1S(=O)(=O)N1CCOCC1	–	–	–	–	–
C1=C(c2ccccc2)CCN(c2ncnc3nc[nH]c23)C1	–	–	–	-75	–
O=C(Nc1ccc(F)cc1)C1CC(=O)N(Cc2ccco2)C1 (stereo not drawn)	–	–	–	–	–
COc1ccc(/C=C2\SC(=O)N(CC(=O)NNC(=O)c3ccccc3O)C2=O)cc1OC	104.8	–	–	–	–
C=CCn1c(N2CCOCC2)nc2c1c(=O)[nH]c(=O)n2C	–	–	–	–	–
O=C(Nc1ccc2c(c1)CCC2)c1cccs1	–	–	55	–	–
COc1ccccc1C(C[N+](=O)[O-])c1c(N)n(C)c(=O)n(C)c1=O (stereo not drawn)	39	–	–	–	–
CC(Cc1ccco1)NC(=O)c1ccc(C(F)(F)F)cc1 (stereo not drawn)	–	–	66	–	–
CCOc1ccc(-n2c(=S)sc3c(=O)[nH]c(SCC(=O)C(C)(C)C)nc32)cc1	–	–	–	–	–
CCN(CC)CCN(C(=O)c1cc2ccccc2cc1OC)c1nc2ccc(OC)cc2s1	80.5	–	–	–	–
Oc1[nH]c2ccccc2c1N=NC(=S)N1CCOCC1	–	11	87	–	56
Cc1ccc2nc(-c3ccncc3)c(Nc3ccccc3)n2c1	?	–	–	–	–
CCCCC(=O)NC(c1ccc(C(C)C)cc1)c1ccc2cccnc2c1O (stereo not drawn)	–	103	–	–	–
CCOc1ccc(OCCSc2nc3ccccc3o2)cc1	–	–	–	–	–
